A selection: hits, their analogues and other compounds. The true share with any hit is near 12%.
bCat nuc transl: modulators of beta-catenin nuclear translocation, primary screen, imaging, HeLa cells, immunofluorescence, high-content; nuclear translocation activity, % at 5 µM; actives 0.3% (n = 190,000);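 active means nuclear translocation activity above 50% at 5 µM, with a well cell count of 50 or more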;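 further: per-cell ratio of nuclear to cytoplasmic median beta-catenin stain intensity; plate controls were DMSO negative control for no effect and GSK-3 inhibitor IX positive control for full effect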
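Test system: human HeLa cell line; Doses: 5 µM primary, 0.02–20 µM confirmation; Incubation: 24 h compound exposure, 37°C; Detection: beta-catenin immunofluorescence imaging with DAPI; Read-out: beta-catenin nuclear/cytoplasmic ratio, % activation.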
Dynein transport: inhibitors of GR-EGFP nuclear translocation, primary screen, dynein cargo transport inhibitor project, imaging, high-content, 3617.4 mouse cells; test concentration mostly 20 µM; stimulated with dexamethasone, 1 µM; hits give low values; AID 1381, 2008; z-score, hits read low; actives 0.47% (n = 220,000);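 active means plate z-score of nuclear minus cytoplasmic receptor signal below a set negative limit, without overly bright fluorescence or cell loss, cut at about -3.5 in these data, passing the limit was not always enough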;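 further: z-score of nuclear minus cytoplasmic ring GR-EGFP intensity difference per well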
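Buffer or medium: tet-free medium with charcoal-stripped serum / Also added: dexamethasone agonist, 1.0 µM final, for 30 min / Timing: induction 48 h, compound 1 h, agonist 30 min / Measured by: high-content fluorescence imaging after fixation / Read-out: nuclear-to-cytoplasmic GR-EGFP distribution per well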
Lmaj promast: Leishmania major promastigote growth inhibition, primary screen. Leishmania major promastigotes, resazurin fluorescence viability. inhibition, % at 10 µM. actives 9% (n = 200,000); in the data active means inhibition above about 50%;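 further: promastigotes grown with compound for 44 hours at 28 °C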
MT stabilize HCS: microtubule stabilizers in HeLa cells, primary screen, imaging, high-content imaging; HeLa tubulin immunostaining HCS, 24 h; share of cells brighter than vehicle mean+2SD; % tubulin-high responders, % at 10 µM; actives 0.83% (n = 200,000); AID 2205, 2009;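 active means plate Z-score above 3 for both tubulin-high and condensed-nucleus cell shares, with cell loss under 80%, at 10 µM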;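 further: anti alpha tubulin signal scored within the nucleus-defined area of each cell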
CHOP inhibitor: inhibitors of CHOP promoter induction, primary screen, cell-based, unfolded protein response, luciferase reporter; CHO-K1 CHOP-promoter luciferase, tunicamycin-induced, 15-18 h; actives 3.8% (n = 220,000); inhibition, % at 10 µM; AID 2732, 2010;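 active means compounds that reduced the stress-induced luciferase reporter signal by more than about 70% of percent inhibition, limit read from the data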;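 further: 0% = tunicamycin plus vehicle and 100% = wells without tunicamycin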
Autophagy mod: autophagy modulators in MEF cells, primary screen, imaging, high-content, MEF GFP-LC3; MEF GFP-LC3 puncta imaging; test concentration mostly 10 µM; calls only at 10 µM (by protocol); actives 0.98% (n = 190,000);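 active means percentage of spot-positive cells more than 3 SD above its plate mean, without a fluorescence outlier flag or 80% toxicity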;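 further: spot-positive cell cutoff set from DMSO-treated cells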
* hit, by the source's call; i = inactive; · = not tested or not shown; + = active, no number.

SMILES | bCat nuc transl | Dynein transport | Lmaj promast | MT stabilize HCS | CHOP inhibitor | Autophagy mod
Nc1nonc1C(=O)NCCNCc1cc(Br)ccc1OCc1ccc(F)cc1 | 2 | -0.16 | -1 | 2 | 62 | +
Cc1ccc2cc3cc(C(=O)NCCCN4CCCCCC4)oc3nc2c1 | -1 | 0.42 | 97* | 5 | 19 | i
O=S(=O)(c1cccc(-c2csc(-c3ccccc3)n2)c1)N1CCOCC1 | -6 | -0.85 | 16 | 6 | 48 | i
Fc1ccc(NC(=S)NC2CC3CCCC(C2)N3Cc2cccs2)cc1 (centres undefined) | 0 | 0.58 | 94* | 3 | -18 | i
CN1CCN(CCC(=O)N2c3ccccc3Sc3ccc(Cl)cc32)CC1 | -2 | -0.21 | 101* | 5 | 12 | i
O=C(N/N=C/c1cn(-c2cccs2)nc1-c1ccccc1)c1ccccc1O | 1 | 2.7 | 99* | 2 | 22 | i
O=C(c1cccc(F)c1)N1CCN(CC2CC3C=CC2C3)CC1 (centres undefined) | -14 | -0.91 | 85* | 6 | 13 | i
COCCNC(=S)N(CCc1c(C)[nH]c2ccc(C)cc12)Cc1cc(OC)c(OC)c(OC)c1 | -5 | 2 | 53* | 2 | 15 | i
O=C(Nc1nc2ccc(SC(F)F)cc2s1)c1ccc2c(c1)S(=O)(=O)c1ccccc1C2=O | · | -0.2 | 86* | 4 | 35 | i
Cc1ccc(S(=O)(=O)c2cc(C#N)c(=O)[nH]c2N)cc1 | · | -0.18 | -9 | 1 | 7 | i
COc1ccc(C(=O)/C=C/Nc2ccc(S(=O)(=O)Nc3cccc(C(C)=O)c3)cc2)cc1 | 0 | 0.16 | 6 | 6 | 79* | i
O=C(c1ccccc1)N1CCN2C(=O)c3ccccc3C12c1ccc(Cl)cc1 (centres undefined) | 1 | -0.64 | 76* | 2 | -66 | +
Clc1cccc(-c2nc(NCCN3CCOCC3)c3ccccc3n2)c1 | -1 | -0.32 | 75* | 3 | 14 | i
CCN(c1ccccc1)S(=O)(=O)c1ccc(Cl)c(NC(=O)CN2CCCCCC2)c1 | 0 | -0.23 | · | · | 55 | ·
O=C(CCCN1CCC(c2ccccc2)C1)c1ccc2c(c1)OCCO2 (centres undefined) | -8 | -1.4 | 95* | 4 | 47 | i
COc1ccc(Br)cc1CN1CCCCCCC1 | -2 | 0.56 | 21 | 5 | 21 | i
CCOC(=O)c1c(NC(=O)CNC2CCCCC2)sc(C)c1C | -1 | 0.69 | 13 | 3 | 49 | i
COc1cc(C2=NOC(C(=O)NCc3ccccn3)C2)cc(OC)c1OC (centres undefined) | 3 | -0.17 | -1 | 1 | 20 | i
CSCCC(NC(=O)c1cccc(S(=O)(=O)N2CCOCC2)c1)C(=O)Nc1cccc(C)c1 (centres undefined) | -6 | 0.47 | 70* | 3 | 1 | i
CCc1ccc(OCC(=O)NCCN(C)C)c(Br)c1 | · | -0.23 | 96* | 3 | 4 | i
CCOc1ccc(NC(=O)c2ccco2)c([N+](=O)[O-])c1 | 7 | 0.18 | -6 | 12* | 0 | i
CCCCC(=O)Nc1c(C)cc(C)cc1Cl | · | 0.48 | 0 | 1 | 37 | i
O=[N+]([O-])c1ccc(Oc2ccc(F)cc2)c2ccncc12 | -4 | 0.52 | 19 | 2 | 77* | i
CCN(CCCNC(=O)CCc1nc(-c2ccc(C)cc2)no1)c1cccc(C)c1 | -3 | -0.82 | -2 | 2 | 71* | i
Cc1nn(C(C)(C)C)c(OC(=O)c2cccs2)c1Sc1ccccc1 | -12 | 0.47 | 2 | 1 | 81* | i
SMILES | bCat nuc transl | Dynein transport | Lmaj promast | MT stabilize HCS | CHOP inhibitor | Autophagy mod
COc1cc(N)ccc1NC(=O)c1cccs1 | · | 0.81 | 73* | 2 | 22 | i
O=C(NCC1CCCN(Cc2ccccc2F)C1)c1cccc(C(F)(F)F)c1 (centres undefined) | 1 | 1.4 | 61* | 3 | 36 | i
O=C(Nc1ccc(F)cc1)NC1(C(=O)NCc2cccs2)CCCCC1 | 1 | 0.5 | 87* | 3 | -15 | i
CC1CCCCC1N1CCN(C(=O)c2cccc(F)c2)CC1 (centres undefined) | 0 | 2.1 | 15 | 5 | -25 | i
CC(NCc1ccc(F)cc1)C(=O)Nc1cc(S(=O)(=O)N2CCCCC2)ccc1Cl (centres undefined) | -2 | 2.3 | 62* | 3 | 14 | i
CC1(C)Cc2c(sc3nc(N/N=C/c4ccccc4)[nH]c(=O)c23)CO1 | -2 | -0.68 | 1 | 2 | 81* | i
O=C(CN1C(=O)c2cccc3cccc1c23)Nc1ccccc1C(=O)NCc1ccco1 | · | 0.4 | 82* | 2 | 15 | i
CC1CC(C)CN(Cc2nc3c(c(=O)n(C)c(=O)n3C)n2CCN2CCOCC2)C1 (centres undefined) | 1 | -0.35 | 2 | 5 | 36 | i
COc1cccc(OC)c1OCCCN1CCOCC1 | · | -0.45 | 2 | 1 | 25 | i
Cn1c(-c2c(N)n(-c3ccccc3)c3nc4ccccc4nc23)nc2ccccc21 | 3 | -0.08 | 75* | 2 | 74* | +
Brc1cccc(/C=N/Nc2nc(N3CCCCC3)nc(N3CCCCC3)n2)c1 | 0 | 0.29 | 52* | 2 | -9 | i
CCCN1CCN(CCCNC(=S)Nc2ccc(F)cc2)CC1 | 4 | -0.72 | 3 | 3 | -5 | i
COc1ccc(/C=C2\CCc3ccccc3C2=O)cc1CN1CCOCC1 | 0 | -0.72 | · | · | -9 | ·
CCN(CC)c1ccc(/C=C(\C#N)c2ccccn2)cc1 | · | 0.97 | 12 | 22* | 35 | i
CCOC(=O)CC(=O)c1[nH]c(C)c(C(=O)OCC)c1C | 7 | 0.31 | 2 | 2 | 5 | i
Cc1cc(C)c(C(=O)/C=C/c2cccs2)c(=O)[nH]1 | 1 | -0.87 | 10 | 2 | 1 | i
COc1cc(CNc2nc(C)c([N+](=O)[O-])c(C)c2C#N)cc(OC)c1 | 7 | -0.64 | -5 | 4 | 71* | i
CC(C)(C)C(=O)Nc1ccc(C(=O)N/N=C/c2ccccc2OC(=O)c2ccccc2)cc1 | 1 | -0.54 | 50 | 1 | 38 | i
CC(/C=N/Nc1nc(N2CCCCC2)nc(N2CCCCC2)n1)=C\c1ccccc1 | 1 | -0.38 | 19 | 3 | 73* | i
CNC(=S)NNC(=O)COc1ccccc1C | 0 | 0.076 | -9 | 2 | -21 | i
